Active and inactive are the calls of the source. The rule behind the calls is not given here.
Assays:
Arabidopsis thaliana [1] = experiment: Growth inhibition of Arabidopsis thaliana suspension cultured cells assessed as reduction in dry weight increase measured 8 days after compound incubation; type: functional
Procedure, shortened: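 Same A. thaliana Columbia suspension cultures, inoculated at 3.2–3.5 mg mL-1 dry weight. Filter-sterilized compounds (pH 6.0 with KOH) added at increasing concentrations once density reached 4.0 mg mL-1. After 8 days, when controls reached early stationary phase, cells were vacuum-filtered and oven-dried (90 °C, 48 h). Dry weight increase given as % of control; 50% growth-reduction concentration derived.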

[2] = biological target: T1, Pyrroline-5-carboxylate reductase (Arabidopsis thaliana, UniProt P54904); experiment: Inhibition of Arabidopsis thaliana P5C assessed as reduction in NADH oxidation incubated at 35 degC up to 10 min
T1 sequence (P54904 whole entry): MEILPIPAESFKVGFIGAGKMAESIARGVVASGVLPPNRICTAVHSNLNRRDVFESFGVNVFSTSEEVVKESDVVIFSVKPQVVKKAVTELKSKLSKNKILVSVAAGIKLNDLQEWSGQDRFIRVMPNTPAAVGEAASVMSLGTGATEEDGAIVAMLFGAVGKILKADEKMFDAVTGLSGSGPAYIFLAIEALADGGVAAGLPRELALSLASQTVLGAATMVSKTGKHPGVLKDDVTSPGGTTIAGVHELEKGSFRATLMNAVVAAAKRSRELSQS
Procedure, shortened: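 P5C reductase partially purified from stationary-phase A. thaliana cultured cells. Forward reaction run in 100 mM Tris-HCl pH 8.0, 0.1 mM MgCl2, 2 mM DL-P5C, 0.25 mM NADH, with 0.15–0.20 nkat enzyme. A340 followed at 35 °C for up to 10 min against P5C-free blanks. Inhibitor final 5 µM–5 mM (pH 7.5–8.0), triplicate. IC50 by linear regression of % activity vs log concentration.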

Arabidopsis thaliana [3] = experiment: Growth inhibition of Arabidopsis thaliana suspension cultured cells assessed as reduction in dry weight increase at 0.2 mM measured 8 days after compound incubation in presence of exogenously supplied 2 mM proline; type: functional
Procedure, shortened: (§1)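 A. thaliana Columbia suspension cells (MS medium, 0.3% sucrose, 2,4-D and BAP 0.5 mg L-1 each; 24 °C, 100 rpm, dim light). Flasks inoculated at 3.2–3.5 mg mL-1 dry weight. Inhibitor (pH 6.0) plus filter-sterilized amino acids added together at 4.0 mg mL-1. Dry weight increase after 8 days (oven, 90 °C, 48 h) given as % of untreated control. Four replicates.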

Arabidopsis thaliana [4] = experiment: Growth inhibition of Arabidopsis thaliana suspension cultured cells assessed as reduction in dry weight increase at 0.2 mM measured 8 days after compound incubation in presence of exogenously supplied 10 mM glutamine; type: functional; procedure, shortened: as §1
Arabidopsis thaliana [5] = experiment: Growth inhibition of Arabidopsis thaliana suspension cultured cells assessed as reduction in dry weight increase at 0.2 mM measured 8 days after compound incubation in presence of exogenously supplied 10 mM glutamine and 2 mM proline; type: functional; procedure, shortened: as §1

| SMILES | growth inhibition (GI) (Arabidopsis thaliana [1]) | IC50 [2] [mM] | other results |
| --- | --- | --- | --- |
| O=P(O)(O)C(Nc1cccc(Cl)c1Cl)P(=O)(O)O [2,3-DICHLOROPHENYLAMINOMETHYLENEBISPHOSPHONIC ACID] | Active | – | – |
| Cc1cc(C)cc(NC(P(=O)(O)O)P(=O)(O)O)c1 [3,5-DIMETHYLPHENYLAMINOMETHYLENEBISPHOSPHONIC ACID] | – | 1.07 | – |
| O=P(O)(O)C(N1CCCCCCC1)P(=O)(O)O [N-(HEPTAMETHYLENEIMINO)METHYLENEBISPHOSPHONIC ACID] | – | 533 | – |
| O=P(O)(O)C(Nc1c(Cl)cccc1Cl)P(=O)(O)O [2,6-DICHLOROPHENYLAMINOMETHYLENEBISPHOSPHONIC ACID] | Active | – | – |
| O=P(O)(O)C(N1CCCCCC1)P(=O)(O)O [N-(HEXAMETHYLENEIMINO)METHYLENEBISPHOSPHONIC ACID] | – | 74.4 | – |
| O=P(O)(O)C(Nc1cc(Cl)cc(Cl)c1)P(=O)(O)O [(3,5-DICHLOROPHENYLAMINO)METHYLENEDIPHOSPHONIC ACID] | – | – | growth inhibition (GI) (Arabidopsis thaliana [3]): Active; growth inhibition (GI) (Arabidopsis thaliana [4]): Active; growth inhibition (GI) (Arabidopsis thaliana [5]): inactive; GI50 (Arabidopsis thaliana [1]; 192 h): 0.24 mM |
